Among the data in ChEMBL document CHEMBL1136796 (J Med Chem, 2003) are IC50 and EC50 values, retold here.

pEC50, pIC50: −log10 of the molar value.

Usually pIC50 stands for the negative decadic logarithm of the IC50, by convention in mol/L. A higher pIC50 goes with a low IC50. In general, IC50 refers to the concentration that inhibits the measured activity by half. Low readings indicate higher potency, high ones lower potency. Broadly, the pEC50 is −log10 of the EC50, conventionally taken in molar units. High values mean a low EC50, low ones a high EC50.

In test [1] the test system is LT12 tumor cell line. Kind of test: Antiproliferative activity against LT12 tumor cell line. In kind it is functional, cell-based. The settings on record: Rattus norvegicus.
Test [2] concerns the target T1, Tubulin (Sus scrofa, UniProt P02554+P02550). The experiment in a line: In vitro inhibition of maximum porcine tubulin assembly rate after 20 min at 37 degrees C. The test is classed as functional.
Another test relates to RXF 944. Kind of test: Tested for induction of cellular death in Human renal RXF 944L tumor cell line in Propidium Iodide Monolayer Assay. In kind it is functional, cell-based. The procedure, abridged: (§1)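 Propidium iodide monolayer assay: cells seeded at 1 × 10^5 or 5 × 10^4 cells/mL, 24 h recovery, drug in triplicate for 3–6 days by doubling time; PI 25 μg/mL added, fluorescence (ex 530/em 620 nm) read before and after freezing at −18 °C for 24 h; viable cells from the difference; % T/C versus concentration.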

Test [3] deals with LT12 tumor cell line. Kind of test: Antiproliferative activity against LT12 phenotype LT12 MDR tumor cell line. In kind it is functional, cell-based. The settings on record: Rattus norvegicus.
The species entered for test [4] is Sus scrofa. The experiment in a line: In vitro inhibitory concentration against tubulin assembly. In kind it is functional.
Another test has as its system P388 (Mus musculus). The experiment in a line: Antiproliferative activity against P388 tumor cell line.
In test [5] the test system is SF-268. Kind of test: Cytotoxic activity against cellular metabolic activity of Glioma SF-268 tumor cell line using XTT proliferation assay after incubation with the compound for 48 h. In kind it is functional, cell-based. The settings on record: Homo sapiens, SF-268, 48 h.
For a further test, the system named is K562. Kind of test: In vitro inhibitory concentration against human chronic myelogenous leukemia K562 cell growth. In kind it is functional, cell-based.
Test [6] concerns the target T1, Tubulin. Kind of test: In vitro inhibitory concentration required to displace [3H]colchicine from its binding site on Tubulin. The test is classed as protein assay. The procedure, abridged:
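Streptavidin-coated yttrium SPA beads were then added and bound radioactivity measured by scintillation counting. IC50 was derived by nonlinear regression.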

The subject of another test is HeLa (Homo sapiens). The experiment in a line: Effective concentration required to arrest propidium iodide stained KB/HeLa cells in G2/M phase.
For test [7], the system named is NCI-H460. Kind of test: Cytotoxic activity against cellular metabolic activity of Lung NCI-H460 tumor cell line using XTT proliferation assay after incubation with the compound for 48 h. In kind it is functional, cell-based. The settings on record: Homo sapiens, NCI-H460, 48 h. The procedure, abridged: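 NCI-H460 human lung tumor cells seeded at 1 × 10^3 cells/well in microtiter plates and exposed to a range of compound concentrations for 48 h. Proliferation read as cellular metabolic activity by XTT. At least two replicates (n = 2); IC50 obtained from dose–response curves by nonlinear regression.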

For test [8], the system named is L1210. The experiment in a line: Antiproliferative activity against L1210 tumor cell line. In kind it is functional, cell-based. The settings on record: Mus musculus.
A further test relates to P388/ADR. Kind of test: Antiproliferative activity against P388 phenotype P388 ADR tumor cell line. The test is classed as functional, cell-based. The settings on record: Mus musculus.
Test [9] concerns RKO. Kind of test: Cytotoxic activity against human colon adenocarcinoma RKO cells without ectopic inducible expression of cyclin-dependent kinase inhibitor p27kip1. The test is classed as functional, cell-based.
Test [10] relates to L1210. Kind of test: Antiproliferative activity against L1210 phenotype L1210 VCR tumor cell line. In kind it is functional, cell-based. The settings on record: Mus musculus.
In a further test the test system is KB. Kind of test: Cytotoxic activity against cellular metabolic activity of Cervix KB/HeLa tumor cell line using XTT proliferation assay after incubation with the compound for 48 h. The test is classed as functional, cell-based. The settings on record: Homo sapiens. In general terms: Formazan colour is commonly taken as a measure of viable cells.
For the next test, the system named is LXFL 529. Kind of test: Tested for induction of cellular death in Human lung LXF 529L tumor cell line in Propidium Iodide Monolayer Assay. In kind it is functional, cell-based. The procedure, abridged:
as §1

Test [11] deals with RKO. The experiment in a line: Cytotoxic activity against human colon adenocarcinoma RKO cells with ectopic inducible expression of cyclin-dependent kinase inhibitor p27kip1. In kind it is functional, cell-based.
In the next test the test system is SK-OV-3. Kind of test: Cytotoxic activity against cellular metabolic activity of Ovary SKOV3 tumor cell line using XTT proliferation assay after incubation with the compound for 48 h. The test is classed as functional, cell-based. The settings on record: Homo sapiens, SK-OV-3, 48 h.
Test [12] deals with NCI-H460. The experiment in a line: Tested for induction of cellular death in Human lung H-460 tumor cell line in Propidium Iodide Monolayer Assay. In kind it is functional, cell-based. The procedure, abridged:
as §1

For the next test, the system named is MAXF401 cell line. The experiment in a line: Tested for induction of cellular death in Human breast 401NL tumor cell line in Propidium Iodide Monolayer Assay. In kind it is functional, cell-based. The procedure, abridged: as §1
The test system of the next test is MCF7. The experiment in a line: Tested for induction of cellular death in Human breast MCF-7 tumor cell line in Propidium Iodide Monolayer Assay. In kind it is functional, cell-based. The procedure, abridged:
as §1

The species named for test [13] is Sus scrofa. The experiment in a line: Concentration required to inhibit Microtubule assembly compared to colchicine using EM studies. In kind it is functional.
In test [14] the test system is Lung LXF 629L tumor cell line. Kind of test: Tested for induction of cellular death in Human lung LXF 629L tumor cell line in Propidium Iodide Monolayer Assay. The test is classed as functional, cell-based. The procedure, abridged:
as §1

Test [15] concerns SF-268. Kind of test: Tested for induction of cellular death in Human ZNS SF-268 tumor cell line in Propidium Iodide Monolayer Assay. In kind it is functional, cell-based. The procedure, abridged: as §1
Test [16] deals with T1, Tubulin. Kind of test: In vitro inhibitory concentration required to displace [3H]colchicine from its binding site on tubulin. The test is classed as protein assay.

With `COc1ccc(C=C2c3ccccc3C(=O)c3ccccc32)cc1O`, the pIC50 with LT12 tumor cell line [1] was 6.49; in the test with RXF 944 it was greater than 8.00; in the test with LT12 tumor cell line [3], 6.72; in the test listed under Sus scrofa [4] it was 6.17; in the test with P388 (Mus musculus), 6.80; in the test with SF-268 [5], 7.30. Further, the pIC50 was 7.70 in the test on K562; 7.15 in the test with NCI-H460 [7]; 6.85 in the test on L1210 [8]; 6.59 with P388/ADR; 7.22 in the test on RKO [9]; 6.89 in the test on L1210 [10]. The pIC50 in the test on KB is 7.05; in the test on LXFL 529, 6.28; in the test with RKO [11], less than 5.05; in the test with SK-OV-3 it was 7.30; in the test on NCI-H460 [12] it was greater than 8.00; with MAXF401 cell line it was greater than 8.00. For the same compound, the pIC50 in the test on MCF7 is greater than 8.00; in the test filed under Sus scrofa [13], 6.15; in test [14], greater than 8.00; with SF-268 [15], 7.52. Moreover, the IC50 was determined as 670 nM against Tubulin [2] and 370 nM on Tubulin [6]. In the test with HeLa (Homo sapiens), this compound gave a pEC50 of 6.69.

For the compound `COc1ccc(C=C2c3ccccc3C(=O)c3ccccc32)c(OC)c1O`, the pIC50 in the test on LT12 tumor cell line [1] was 6.92; with RXF 944 it was greater than 8.00; with LT12 tumor cell line [3] it was 7.05; in the test filed under Sus scrofa [4], 6.37; in the test with P388 (Mus musculus), 7.10; in the test on SF-268 [5] it was 7.22. Moreover, the pIC50 was 6.60 with K562; 7.22 in the test with NCI-H460 [7]; 7.30 in the test on L1210 [8]; 6.96 in the test with P388/ADR; 7.30 with RKO [9]; 7.15 in the test on L1210 [10]. The pIC50 is 7.30 with KB; 7.15 in the test with LXFL 529; less than 5.05 in the test with RKO [11]; 7.22 in the test with SK-OV-3; 6.82 in the test with NCI-H460 [12]; greater than 8.00 in the test on MAXF401 cell line. In addition, the pIC50 is 5.73 in the test with MCF7, 7.30 in test [14] and 7.40 in the test on SF-268 [15]. The values for the IC50 on Tubulin [2] and at Tubulin [16] were 430 nM and 220 nM, respectively. Moreover, the pEC50 in the test with HeLa (Homo sapiens) was 6.63.

`CC(=O)O[C@H]1C(=O)[C@@]2(C)[C@H]([C@H](OC(=O)c3ccccc3)[C@]3(O)C[C@H](OC(=O)[C@H](O)[C@@H](NC(=O)c4ccccc4)c4ccccc4)C(C)=C1C3(C)C)[C@]1(OC(C)=O)CO[C@@H]1C[C@@H]2O` [PACLITAXEL]: the pIC50 was 8.22 in the test with LT12 tumor cell line [1]; 6.40 with LT12 tumor cell line [3]; 7.40 in the test on P388 (Mus musculus); 8.00 with SF-268 [5]; 8.00 with NCI-H460 [7]; 7.22 in the test with L1210 [8]. Moreover, the pIC50 in the test on P388/ADR was less than 5.30; in the test on RKO [9], 8.00; in the test on L1210 [10], less than 5.30; in the test with KB, 8.00; in the test on RKO [11], less than 5.52; with SK-OV-3 it was 8.00. For the same compound, in the test with HeLa (Homo sapiens), the pEC50 is 7.27.

With `COC(=O)Nc1nc2cc(C(=O)c3cccs3)ccc2[nH]1` [NOCODAZOLE], the pIC50 in the test with LT12 tumor cell line [1] was 6.52; in the test on LT12 tumor cell line [3], 7.30; in the test with P388 (Mus musculus), 7.15; in the test on SF-268 [5] it was 6.52; with NCI-H460 [7], 6.82; with L1210 [8], 7.22. For the same compound, the pIC50 in the test with P388/ADR was 7.30; in the test on RKO [9] it was 6.96; in the test with L1210 [10], 7.15; in the test on KB it was 6.85; in the test with RKO [11] it was less than 5.00; in the test on SK-OV-3, 6.77. The compound further had a pEC50 in the test on HeLa (Homo sapiens) of 7.09.
